System: Fibroblast
Experiment: Multiplex assay against human fibroblast
Format: toxicity, cell-based
How it was run: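 Hoechst33342, BioTracker Green Microtubule Cytoskeleton Dye, MitoTracker Red and Annexin V Alexa Fluor 680 were added to live cells at seeding, and imaging on a CQ1 microscope at 37°C and 5% CO2 followed compound addition. Gating by CellPathfinder machine learning separated cells into Hoechst high-intensity objects or normal cells, then normal cells into healthy, pyknosed or fragmented nuclei, then pyknosed cells into mitotic or apoptotic. Per cents of healthy-nucleus cells are reported for the tubulin, mitochondrial-mass and membrane-permeability phenotypes.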

[1] = 12 h, 1 µM, compound concentration 1 uM, replicate 1
[2] = 12 h, 1 µM, compound concentration 1 uM, replicate 2
[3] = 12 h, 10 µM, compound concentration 10 uM, replicate 1
[4] = 12 h, 10 µM, compound concentration 10 uM, replicate 2
[5] = 24 h, 1 µM, compound concentration 1 uM, replicate 1
[6] = 24 h, 1 µM, compound concentration 1 uM, replicate 2
[7] = 24 h, 10 µM, compound concentration 10 uM, replicate 1
[8] = 24 h, 10 µM, compound concentration 10 uM, replicate 2
[9] = 48 h, 1 µM, compound concentration 1 uM, replicate 1
[10] = 48 h, 1 µM, compound concentration 1 uM, replicate 2
[11] = 48 h, 10 µM, compound concentration 10 uM, replicate 1
[12] = 48 h, 10 µM, compound concentration 10 uM, replicate 2

CSCC[C@H](NC=O)C(=O)N[C@@H](CC(C)C)C(=O)N[C@@H](Cc1ccccc1)C(=O)O
Population Fragmented Nuclei (%) [1]: 18% | Population Healthy Nuclei (%) [1]: 69% | Population Mitochondria Different-Phenotype (%) [1]: 3% | Population Tubulin-Different-Phenotype (%) [1]: 26% | Total Cell Count [1]: 182 | Population Fragmented Nuclei (%) [2]: 29% | Population Healthy Nuclei (%) [2]: 51% | Population Mitochondria Different-Phenotype (%) [2]: 4% | Population Tubulin-Different-Phenotype (%) [2]: 39% | Total Cell Count [2]: 175 | Population Mitochondria Different-Phenotype (%) [3]: 5% | Population Tubulin-Different-Phenotype (%) [3]: 24% | Total Cell Count [3]: 112 | Population Fragmented Nuclei (%) [4]: 27% | Population Healthy Nuclei (%) [4]: 39% | Population Hoechst High Intensity Objects (%) [4]: 38% | Population Membrane Permeable-Phenotype (%) [4]: 9% | Population Mitochondria Different-Phenotype (%) [4]: 3% | Population Normal (%) [4]: 61% | Population Tubulin-Different-Phenotype (%) [4]: 35% | Total Cell Count [4]: 315 | Population Healthy Nuclei (%) [5]: 73% | Population Mitochondria Different-Phenotype (%) [5]: 4% | Population Tubulin-Different-Phenotype (%) [5]: 18% | Total Cell Count [5]: 173 | Population Fragmented Nuclei (%) [6]: 35% | Population Healthy Nuclei (%) [6]: 46% | Population Hoechst High Intensity Objects (%) [6]: 7% | Population Mitochondria Different-Phenotype (%) [6]: 9% | Population Normal (%) [6]: 92% | Population Tubulin-Different-Phenotype (%) [6]: 43% | Total Cell Count [6]: 179 | Population Fragmented Nuclei (%) [7]: 19% | Population Membrane Permeable-Phenotype (%) [7]: 3% | Population Mitochondria Different-Phenotype (%) [7]: 7% | Population Tubulin-Different-Phenotype (%) [7]: 25% | Total Cell Count [7]: 107 | Population Healthy Nuclei (%) [8]: 38% | Population Hoechst High Intensity Objects (%) [8]: 32% | Population Mitochondria Different-Phenotype (%) [8]: 10% | Population Normal (%) [8]: 67% | Population Tubulin-Different-Phenotype (%) [8]: 47% | Total Cell Count [8]: 230 | Population Fragmented Nuclei (%) [9]: 16% | Population Healthy Nuclei (%) [9]: 69% | Population Mitochondria Different-Phenotype (%) [9]: 1% | Population Tubulin-Different-Phenotype (%) [9]: 21% | Total Cell Count [9]: 184 | Population Fragmented Nuclei (%) [10]: 36% | Population Healthy Nuclei (%) [10]: 47% | Population Mitochondria Different-Phenotype (%) [10]: 8% | Population Tubulin-Different-Phenotype (%) [10]: 54% | Total Cell Count [10]: 174 | Population Fragmented Nuclei (%) [11]: 18% | Population Mitochondria Different-Phenotype (%) [11]: 4% | Population Tubulin-Different-Phenotype (%) [11]: 24% | Total Cell Count [11]: 110 | Population Healthy Nuclei (%) [12]: 44% | Population Hoechst High Intensity Objects (%) [12]: 29% | Population Membrane Permeable-Phenotype (%) [12]: 4% | Population Mitochondria Different-Phenotype (%) [12]: 1% | Population Normal (%) [12]: 70% | Population Tubulin-Different-Phenotype (%) [12]: 47% | Total Cell Count [12]: 231

Cc1nc2ccc(Oc3ccc(F)cc3)cc2c(=O)n1C[C@H]1CCCN(C(C)C)C1.Cl
Population Apoptotic (%) [1]: 34% | Population Fragmented Nuclei (%) [1]: 19% | Population Healthy Nuclei (%) [1]: 67% | Population Hoechst High Intensity Objects (%) [1]: 5% | Population Membrane Permeable-Phenotype (%) [1]: 1% | Population Mitochondria Different-Phenotype (%) [1]: 4% | Population Mitotic Cells (%) [1]: 65% | Population Normal (%) [1]: 94% | Population Pyknosed Nuclei (%) [1]: 13% | Population Tubulin-Different-Phenotype (%) [1]: 31% | Total Cell Count [1]: 184 | Population Apoptotic (%) [2]: 44% | Population Fragmented Nuclei (%) [2]: 24% | Population Healthy Nuclei (%) [2]: 47% | Population Hoechst High Intensity Objects (%) [2]: 9% | Population Membrane Permeable-Phenotype (%) [2]: 21% | Population Mitochondria Different-Phenotype (%) [2]: 8% | Population Mitotic Cells (%) [2]: 55% | Population Normal (%) [2]: 90% | Population Pyknosed Nuclei (%) [2]: 29% | Population Tubulin-Different-Phenotype (%) [2]: 70% | Total Cell Count [2]: 111 | Population Apoptotic (%) [3]: 53% | Population Fragmented Nuclei (%) [3]: 19% | Population Healthy Nuclei (%) [3]: 61% | Population Hoechst High Intensity Objects (%) [3]: 4% | Population Membrane Permeable-Phenotype (%) [3]: 1% | Population Mitochondria Different-Phenotype (%) [3]: 22% | Population Mitotic Cells (%) [3]: 46% | Population Normal (%) [3]: 95% | Population Pyknosed Nuclei (%) [3]: 19% | Population Tubulin-Different-Phenotype (%) [3]: 88% | Total Cell Count [3]: 241 | Population Apoptotic (%) [4]: 61% | Population Fragmented Nuclei (%) [4]: 36% | Population Healthy Nuclei (%) [4]: 44% | Population Hoechst High Intensity Objects (%) [4]: 3% | Population Membrane Permeable-Phenotype (%) [4]: 5% | Population Mitochondria Different-Phenotype (%) [4]: 25% | Population Mitotic Cells (%) [4]: 38% | Population Normal (%) [4]: 96% | Population Tubulin-Different-Phenotype (%) [4]: 80% | Total Cell Count [4]: 205 | Population Apoptotic (%) [5]: 66% | Population Fragmented Nuclei (%) [5]: 17% | Population Healthy Nuclei (%) [5]: 68% | Population Hoechst High Intensity Objects (%) [5]: 3% | Population Membrane Permeable-Phenotype (%) [5]: 1% | Population Mitochondria Different-Phenotype (%) [5]: 6% | Population Mitotic Cells (%) [5]: 33% | Population Normal (%) [5]: 96% | Population Pyknosed Nuclei (%) [5]: 13% | Population Tubulin-Different-Phenotype (%) [5]: 30% | Total Cell Count [5]: 186 | Population Apoptotic (%) [6]: 38% | Population Fragmented Nuclei (%) [6]: 29% | Population Healthy Nuclei (%) [6]: 50% | Population Hoechst High Intensity Objects (%) [6]: 7% | Population Membrane Permeable-Phenotype (%) [6]: 19% | Population Mitochondria Different-Phenotype (%) [6]: 17% | Population Mitotic Cells (%) [6]: 61% | Population Normal (%) [6]: 92% | Population Pyknosed Nuclei (%) [6]: 20% | Population Tubulin-Different-Phenotype (%) [6]: 73% | Total Cell Count [6]: 112 | Population Apoptotic (%) [7]: 67% | Population Fragmented Nuclei (%) [7]: 27% | Population Healthy Nuclei (%) [7]: 58% | Population Hoechst High Intensity Objects (%) [7]: 3% | Population Membrane Permeable-Phenotype (%) [7]: 0% | Population Mitochondria Different-Phenotype (%) [7]: 27% | Population Mitotic Cells (%) [7]: 32% | Population Normal (%) [7]: 96% | Population Pyknosed Nuclei (%) [7]: 13% | Population Tubulin-Different-Phenotype (%) [7]: 84% | Total Cell Count [7]: 290 | Population Apoptotic (%) [8]: 54% | Population Fragmented Nuclei (%) [8]: 30% | Population Healthy Nuclei (%) [8]: 52% | Population Hoechst High Intensity Objects (%) [8]: 6% | Population Membrane Permeable-Phenotype (%) [8]: 1% | Population Mitochondria Different-Phenotype (%) [8]: 29% | Population Mitotic Cells (%) [8]: 45% | Population Normal (%) [8]: 93% | Population Pyknosed Nuclei (%) [8]: 17% | Population Tubulin-Different-Phenotype (%) [8]: 87% | Total Cell Count [8]: 187 | Population Apoptotic (%) [9]: 66% | Population Fragmented Nuclei (%) [9]: 25% | Population Healthy Nuclei (%) [9]: 66% | Population Hoechst High Intensity Objects (%) [9]: 3% | Population Membrane Permeable-Phenotype (%) [9]: 0% | Population Mitochondria Different-Phenotype (%) [9]: 2% | Population Mitotic Cells (%) [9]: 33% | Population Normal (%) [9]: 96% | Population Pyknosed Nuclei (%) [9]: 8% | Population Tubulin-Different-Phenotype (%) [9]: 33% | Total Cell Count [9]: 184 | Population Apoptotic (%) [10]: 42% | Population Fragmented Nuclei (%) [10]: 36% | Population Healthy Nuclei (%) [10]: 44% | Population Hoechst High Intensity Objects (%) [10]: 5% | Population Membrane Permeable-Phenotype (%) [10]: 6% | Population Mitochondria Different-Phenotype (%) [10]: 13% | Population Mitotic Cells (%) [10]: 57% | Population Normal (%) [10]: 94% | Population Pyknosed Nuclei (%) [10]: 19% | Population Tubulin-Different-Phenotype (%) [10]: 68% | Total Cell Count [10]: 105 | Population Apoptotic (%) [11]: 66% | Population Fragmented Nuclei (%) [11]: 23% | Population Healthy Nuclei (%) [11]: 65% | Population Hoechst High Intensity Objects (%) [11]: 9% | Population Membrane Permeable-Phenotype (%) [11]: 0% | Population Mitochondria Different-Phenotype (%) [11]: 20% | Population Mitotic Cells (%) [11]: 33% | Population Normal (%) [11]: 90% | Population Pyknosed Nuclei (%) [11]: 10% | Population Tubulin-Different-Phenotype (%) [11]: 85% | Total Cell Count [11]: 290 | Population Apoptotic (%) [12]: 68% | Population Fragmented Nuclei (%) [12]: 33% | Population Healthy Nuclei (%) [12]: 53% | Population Hoechst High Intensity Objects (%) [12]: 3% | Population Membrane Permeable-Phenotype (%) [12]: 2% | Population Mitochondria Different-Phenotype (%) [12]: 19% | Population Mitotic Cells (%) [12]: 32% | Population Normal (%) [12]: 96% | Population Pyknosed Nuclei (%) [12]: 12% | Total Cell Count [12]: 201
